Compound activity deposited in PubChem by several laboratories.
A selection: hits, their analogues and other compounds. The true share with any hit is near 1.9%.
FGF22 binding-1: FGF22 (human) thermal shift binding | Q9HCT0 | 1.5% of 340,000 active | activity (Tm shift, normalised), % at 9.99 µM | recombinant FGF22 thermal shift, SYPRO orange fluorescence; percent of sucrose octasulfate shift, DMSO zero;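 active = mean Tm shift, scaled 0 neutral to 100 positive control, at about 1.3% or above, every replicate too, limit read from the data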
Target sequence (Q9HCT0 whole entry, looked up): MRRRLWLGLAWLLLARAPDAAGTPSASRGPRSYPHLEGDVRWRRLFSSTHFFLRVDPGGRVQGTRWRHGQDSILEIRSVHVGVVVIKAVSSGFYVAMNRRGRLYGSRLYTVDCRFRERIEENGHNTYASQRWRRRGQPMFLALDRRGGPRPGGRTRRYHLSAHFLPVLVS
Rtt109 HAT inh: blocks Candida albicans Rtt109/Vps75 acetyltransferase activity | Q5AAJ8 | purified Rtt109/Vps75, ThioGlo CoA-SH fluorescence, 4 h | inhibition, % at 34.9 µM | 0.16% of 330,000 active | AID 540336;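 active = inhibition of at least 50% in every replicate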
Efflux pump inh: antifungal efflux pump inhibition, Nile Red retention | S. cerevisiae Candida pump triplex | inhibition, % at 10 µM | 0.44% of 330,000 active;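 active = plate passing quality check with inhibition over a set limit, or well fluorescence over plate mean plus 4 SD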;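 note: Nile Red retained in pooled yeast measured as flow cytometry median fluorescence; 0% = buffer negative control and 100% = Enniatin B positive control; higher means more Nile Red kept so more efflux inhibition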
ASAP1 inh: ASAP1 ArfGAP inhibition; ASAP1-stimulated ARF1 GTP hydrolysis, GDP FP detection; 0.19% of 360,000 active; inhibition, % at 16.5 µM; Q9ULH1; in the data active = inhibition above about 25%;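 note: 0% = vehicle with enzyme and substrate and 100% = no enzyme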
ARFGAP1 inh: rat ARFGAP1 inhibition; Q62848; Arfgap1-stimulated ARF1 GTP hydrolysis, GDP FP detection; inhibition, % at 16.5 µM; 0.26% of 360,000 active;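 active = inhibition above a per-plate limit, mean inhibition of low control wells plus 3 SD, cut at about 25% in these data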;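 note: 0% = DMSO wells with enzyme and 100% = wells lacking Arfgap1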
Target sequence (Q62848 1-136 limits assumed): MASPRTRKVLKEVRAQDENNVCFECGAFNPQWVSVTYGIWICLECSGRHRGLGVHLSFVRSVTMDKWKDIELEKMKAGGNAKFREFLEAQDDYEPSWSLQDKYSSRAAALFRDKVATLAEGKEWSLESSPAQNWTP
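Material: truncated rat Arfgap1 GAP domain; Incubation: compound-enzyme preincubation 20 min, reaction 120 min, detection 60 min, 25 °C; Read-out: percent inhibition of Arfgap1-stimulated GTP hydrolysis; Technique: FP, GDP Alexa 633 tracer displaced from anti-GDP antibody, 620/688 nm; Controls: No-Arfgap1 wells (100%) versus DMSO full-reaction wells (0%); Replication: single well per compound.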
FGF22 binding-2: binders of human FGF22 by thermal shift. shares compounds with FGF22 binding-1. recombinant FGF22 thermal shift, SYPRO orange fluorescence. thermal shift activity, °C (ΔTm) at 38 µM. 2% of 1,000 active. AID 720646;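 active = fitted rise in melting shift crosses a set limit at or below the top valid dose tested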
FGF22 TSA: FGF22 (human) binding by thermal shift; Tm shift (activity), % at 38 µM; shares compounds with FGF22 binding-1; Thermal shift assay, SYPRO orange, melting temperature shift; 50 tested, under 10 active;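 active = compounds whose fitted dose curve of melting temperature shift rises past a set threshold within the tested doses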
TSA no protein: compound-only SYPRO artifact for FGF22 binders; AID 743019; compound-only SYPRO orange thermal shift counter-screen, no protein; shares compounds with FGF22 binding-1; AC50, µM (highest dose often 38 µM); 2% of 1,000 active;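 active = rising signal whose fitted curve reaches the 0.54 level within the top valid dose, showing a melting point, actives reach about 13 µM in these data; inactive = the rest, including activity in the opposite direction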; note: value is where the raw curve crosses a fixed level and not half-maximal
Starred values were filed as active, the others as inactive; i = inactive; . = not tested or not shown; [ ] = dose if it differs, or a comment.

SMILES | FGF22 binding-1 | Rtt109 HAT inh | Efflux pump inh | ASAP1 inh | ARFGAP1 inh | FGF22 binding-2 | TSA no protein | others
CCc1ccc(NC(=O)c2ccc(-n3cncn3)c([N+](=O)[O-])c2)cc1 | 2.3* | -3.9 | 0.0 | 3.8 | 2.5 | 0.104 | i
Cc1cc(NC(=O)Nc2ccc3c(ccn3C)c2)sn1 | 2.8* | -5.6 | -0.1 | -5.7 | 1.9 | 0.141 | i | FGF22 TSA=0.0
Nc1[nH]c(N=NC(=O)c2ccc(F)cc2)c2ccccc12 | -0.1 | 5.5 | -11.9 | -0.9 | -2.1 | . | .
O=C(c1csc(Nc2ccccc2Cl)n1)N1CCCC1 | . | -2.4 | -0.2 | 2.6 | -7.9 | . | .
CC(C)(CNS(=O)(=O)c1ccc2c(c1)OCCO2)N1CCOCC1 | 1.4* | 2.5 | -0.1 | 3.2 | 10.4 | -0.061 | i
C/C=C/c1ccc2c(c1)O[C@@H](CN(C)Cc1ccncc1)[C@@H](C)CN([C@@H](C)CO)S2(=O)=O | 1.6* | . | . | . | . | 0.188[42 µM] | i
COc1ccc(NC(=O)c2cccc(N3C(=O)C4C5C=CC(C5)C4C3=O)c2)c(OC)c1 (stereo unspecified) | 0.0 | 2.0 | -0.1 | -0.7 | -1.6 | . | .
CC(=O)Nc1ccc(S(=O)(=O)Nc2nc3ccc([N+](=O)[O-])cc3s2)cc1 | 3.4* | 2.4 | -0.1 | 3.8 | 2.5 | -0.155 | i
CCOC(=O)c1c(NC(=O)c2c(Br)cnn2CC)sc(C)c1C | . | -3.8 | -0.1 | -16.2 | -2.8 | . | .
COc1ccc(NC(=O)N(C)C[C@H]2OCCCC[C@H](C)Oc3ccc(NC(=O)Nc4cccc5ccccc45)cc3C(=O)N([C@@H](C)CO)C[C@H]2C)cc1 | -0.5 | . | . | -11.6 | 1.2 | . | .
OC[C@@H]1[C@H](c2ccc(-c3cccnc3)cc2)[C@@H]2CN(Cc3ccccn3)CCCCN12 | 1.4* | . | . | . | . | 0.018 | i
COc1ccc(N2C(=O)C(CC(=O)Nc3ccccc3)N(Cc3ccc4c(c3)OCO4)C2=O)cc1 (stereo unspecified) | 1.4* | -14.1 | 2.8 | . | . | 0.043 | i
